Test results published in ChEMBL document CHEMBL1155379, “Effect of 3'-end capping of aptamer with various 2',4'-bridged nucleotides: Enzymatic post-modification toward a practical use of polyclonal aptamers” (Bioorg Med Chem Lett, 2010).

Columns and labels:
[1] = Chemical stability in presence of 80% (v/v) human serum assessed as intact compound remaining after 8 hrs by PAGE; format: physicochemical; settings: read-out: Stability
In short: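 Aptamer incubated in 80% v/v human serum at 37 °C for 8 h; intact full-length aptamer remaining quantified.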

[2] = Chemical stability in presence of snake venom phosphodiesterase 1 assessed as oligonucleotide degradation after 120 mins by PAGE; format: physicochemical; settings: 2 h
[3] = target: Prothrombin (Homo sapiens, UniProt P00734); test: Binding affinity to human thrombin after 30 mins by non-equilibrium capillary electrophoresis
In short: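 Capillary electrophoresis of aptamer–thrombin mixtures: aptamer 1 nM with thrombin 4 nM in 20 mM Tris-HCl (1 mM MgCl2) pH 7.4 sample buffer; running buffer 100 mM sodium borate pH 8.35; separation +12 kV, injection 0.5 psi × 7.8 s. Kd derived from binding saturation curves over varied thrombin concentrations.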

Row | SMILES | remaining at 8 h [1] | Stability [2] | Kd [3]
1 | C=C1NC(=O)C(C)=CN1[C@H]1C[C@H](OP(=O)(O)OC[C@H]2O[C@@H](n3cnc4c(=O)[nH]c(N)nc43)[C@H](O)[C@@H]2OP(=O)(O)OC[C@H]2O[C@@H](n3cnc4c(N)ncnc43)[C@H](O)[C@@H]2OP(=O)(O)OC[C@H]2O[C@@H](n3ccc(N)nc3=O)[C@H](O)[C@@H]2OP(=O)(O)OC[C@H]2O[C@@H](n3cc(C)c(=O)[nH]c3=O)C[C@@H]2OP(=O)(O)OC[C@@]23CNO[C@@H]([C@H](n4cc(C)c(=O)[nH]c4=O)O2)[C@@H]3O)[C@@H](COP(=O)(O)O[C@H]2[C@@H](O)[C@H](n3cnc4c(=O)[nH]c(N)nc43)O[C@@H]2COP(=O)(O)O[C@H]2[C@@H](O)[C@H](n3cnc4c(=O)[nH]c(N)nc43)O[C@@H]2COP(=O)(O)O[C@H]2[C@@H](O)[C@H](n3cnc4c(=O)[nH]c(N)nc43)O[C@@H]2COP(=O)(O)O[C@H]2[C@@H](O)[C@H](n3cnc4c(=O)[nH]c(N)nc43)O[C@@H]2COP(=O)(O)O[C@H]2C[C@H](n3cc(C)c(=O)[nH]c3=O)O[C@@H]2COP(=O)(O)O[C@H]2C[C@H](n3cc(C)c(=O)[nH]c3=O)O[C@@H]2COP(=O)(O)O[C@H]2[C@@H](O)[C@H](n3cnc4c(=O)[nH]c(N)nc43)O[C@@H]2COP(=O)(O)O[C@H]2[C@@H](O)[C@H](n3cnc4c(=O)[nH]c(N)nc43)O[C@@H]2COP(=O)(O)O[C@H]2[C@@H](O)[C@H](n3cnc4c(N)ncnc43)O[C@@H]2COP(=O)(O)O[C@H]2[C@@H](O)[C@H](n3ccc(N)nc3=O)O[C@@H]2COP(=O)(O)O[C@H]2[C@@H](O)[C@H](n3cnc4c(=O)[nH]c(N)nc43)O[C@@H]2COP(=O)(O)O[C@H]2[C@@H](O)[C@H](n3cnc4c(=O)[nH]c(N)nc43)O[C@@H]2COP(=O)(O)O[C@H]2[C@@H](O)[C@H](n3cnc4c(=O)[nH]c(N)nc43)O[C@@H]2COP(=O)(O)O[C@H]2[C@@H](O)[C@H](n3cnc4c(N)ncnc43)O[C@@H]2COP(=O)(O)O[C@H]2C[C@H](n3cc(C)c(=O)[nH]c3=O)O[C@@H]2COP(=O)(O)O[C@H]2[C@@H](O)[C@H](n3cnc4c(=O)[nH]c(N)nc43)O[C@@H]2COP(=O)(O)O[C@H]2[C@@H](O)[C@H](n3cnc4c(=O)[nH]c(N)nc43)O[C@@H]2COP(=O)(O)O[C@H]2C[C@H](n3cc(C)c(=O)[nH]c3=O)O[C@@H]2COP(=O)(O)O[C@H]2[C@@H](O)[C@H](n3cnc4c(=O)[nH]c(N)nc43)O[C@@H]2COP(=O)(O)O[C@H]2[C@@H](O)[C@H](n3ccc(N)nc3=O)O[C@@H]2COP(=O)(O)O[C@H]2[C@@H](O)[C@H](n3ccc(N)nc3=O)O[C@@H]2COP(=O)(O)O[C@H]2C[C@H](n3cc(C)c(=O)[nH]c3=O)O[C@@H]2COP(=O)(O)O[C@H]2[C@@H](O)[C@H](n3cnc4c(=O)[nH]c(N)nc43)O[C@@H]2COP(=O)(O)O[C@H]2[C@@H](O)[C@H](n3cnc4c(N)ncnc43)O[C@@H]2COc2ccc3c(c2)Oc2cc(O)ccc2C32OC(=O)c3ccccc32)O1 (some centres undefined) | 20% | Stable | 0.21 nM
2 | C=C1NC(=O)C(C)=CN1[C@H]1C[C@H](OP(=O)(O)OC[C@H]2O[C@@H](n3cnc4c(=O)[nH]c(N)nc43)[C@H](O)[C@@H]2OP(=O)(O)OC[C@H]2O[C@@H](n3cnc4c(N)ncnc43)[C@H](O)[C@@H]2OP(=O)(O)OC[C@H]2O[C@@H](n3ccc(N)nc3=O)[C@H](O)[C@@H]2OP(=O)(O)OC[C@H]2O[C@@H](n3cc(C)c(=O)[nH]c3=O)C[C@@H]2O)[C@@H](COP(=O)(O)O[C@H]2[C@@H](O)[C@H](n3cnc4c(=O)[nH]c(N)nc43)O[C@@H]2COP(=O)(O)O[C@H]2[C@@H](O)[C@H](n3cnc4c(=O)[nH]c(N)nc43)O[C@@H]2COP(=O)(O)O[C@H]2[C@@H](O)[C@H](n3cnc4c(=O)[nH]c(N)nc43)O[C@@H]2COP(=O)(O)O[C@H]2[C@@H](O)[C@H](n3cnc4c(=O)[nH]c(N)nc43)O[C@@H]2COP(=O)(O)O[C@H]2C[C@H](n3cc(C)c(=O)[nH]c3=O)O[C@@H]2COP(=O)(O)O[C@H]2C[C@H](n3cc(C)c(=O)[nH]c3=O)O[C@@H]2COP(=O)(O)O[C@H]2[C@@H](O)[C@H](n3cnc4c(=O)[nH]c(N)nc43)O[C@@H]2COP(=O)(O)O[C@H]2[C@@H](O)[C@H](n3cnc4c(=O)[nH]c(N)nc43)O[C@@H]2COP(=O)(O)O[C@H]2[C@@H](O)[C@H](n3cnc4c(N)ncnc43)O[C@@H]2COP(=O)(O)O[C@H]2[C@@H](O)[C@H](n3ccc(N)nc3=O)O[C@@H]2COP(=O)(O)O[C@H]2[C@@H](O)[C@H](n3cnc4c(=O)[nH]c(N)nc43)O[C@@H]2COP(=O)(O)O[C@H]2[C@@H](O)[C@H](n3cnc4c(=O)[nH]c(N)nc43)O[C@@H]2COP(=O)(O)O[C@H]2[C@@H](O)[C@H](n3cnc4c(=O)[nH]c(N)nc43)O[C@@H]2COP(=O)(O)O[C@H]2[C@@H](O)[C@H](n3cnc4c(N)ncnc43)O[C@@H]2COP(=O)(O)O[C@H]2C[C@H](n3cc(C)c(=O)[nH]c3=O)O[C@@H]2COP(=O)(O)O[C@H]2[C@@H](O)[C@H](n3cnc4c(=O)[nH]c(N)nc43)O[C@@H]2COP(=O)(O)O[C@H]2[C@@H](O)[C@H](n3cnc4c(=O)[nH]c(N)nc43)O[C@@H]2COP(=O)(O)O[C@H]2C[C@H](n3cc(C)c(=O)[nH]c3=O)O[C@@H]2COP(=O)(O)O[C@H]2[C@@H](O)[C@H](n3cnc4c(=O)[nH]c(N)nc43)O[C@@H]2COP(=O)(O)O[C@H]2[C@@H](O)[C@H](n3ccc(N)nc3=O)O[C@@H]2COP(=O)(O)O[C@H]2[C@@H](O)[C@H](n3ccc(N)nc3=O)O[C@@H]2COP(=O)(O)O[C@H]2C[C@H](n3cc(C)c(=O)[nH]c3=O)O[C@@H]2COP(=O)(O)O[C@H]2[C@@H](O)[C@H](n3cnc4c(=O)[nH]c(N)nc43)O[C@@H]2COP(=O)(O)O[C@H]2[C@@H](O)[C@H](n3cnc4c(N)ncnc43)O[C@@H]2COc2ccc3c(c2)Oc2cc(O)ccc2C32OC(=O)c3ccccc32)O1 (some centres undefined) | 0% | Unstable | 0.25 nM
3 | C=C1NC(=O)C(C)=CN1[C@H]1C[C@H](OP(=O)(O)OC[C@H]2O[C@@H](n3cnc4c(=O)[nH]c(N)nc43)[C@H](O)[C@@H]2OP(=O)(O)OC[C@H]2O[C@@H](n3cnc4c(N)ncnc43)[C@H](O)[C@@H]2OP(=O)(O)OC[C@H]2O[C@@H](n3ccc(N)nc3=O)[C@H](O)[C@@H]2OP(=O)(O)OC[C@H]2O[C@@H](n3cc(C)c(=O)[nH]c3=O)C[C@@H]2OP(=O)(O)OC[C@]23O[C@@H](n4cc(C)c(=O)[nH]c4=O)[C@H](OCOC2c2ccccc2)[C@@H]3O)[C@@H](COP(=O)(O)O[C@H]2[C@@H](O)[C@H](n3cnc4c(=O)[nH]c(N)nc43)O[C@@H]2COP(=O)(O)O[C@H]2[C@@H](O)[C@H](n3cnc4c(=O)[nH]c(N)nc43)O[C@@H]2COP(=O)(O)O[C@H]2[C@@H](O)[C@H](n3cnc4c(=O)[nH]c(N)nc43)O[C@@H]2COP(=O)(O)O[C@H]2[C@@H](O)[C@H](n3cnc4c(=O)[nH]c(N)nc43)O[C@@H]2COP(=O)(O)O[C@H]2C[C@H](n3cc(C)c(=O)[nH]c3=O)O[C@@H]2COP(=O)(O)O[C@H]2C[C@H](n3cc(C)c(=O)[nH]c3=O)O[C@@H]2COP(=O)(O)O[C@H]2[C@@H](O)[C@H](n3cnc4c(=O)[nH]c(N)nc43)O[C@@H]2COP(=O)(O)O[C@H]2[C@@H](O)[C@H](n3cnc4c(=O)[nH]c(N)nc43)O[C@@H]2COP(=O)(O)O[C@H]2[C@@H](O)[C@H](n3cnc4c(N)ncnc43)O[C@@H]2COP(=O)(O)O[C@H]2[C@@H](O)[C@H](n3ccc(N)nc3=O)O[C@@H]2COP(=O)(O)O[C@H]2[C@@H](O)[C@H](n3cnc4c(=O)[nH]c(N)nc43)O[C@@H]2COP(=O)(O)O[C@H]2[C@@H](O)[C@H](n3cnc4c(=O)[nH]c(N)nc43)O[C@@H]2COP(=O)(O)O[C@H]2[C@@H](O)[C@H](n3cnc4c(=O)[nH]c(N)nc43)O[C@@H]2COP(=O)(O)O[C@H]2[C@@H](O)[C@H](n3cnc4c(N)ncnc43)O[C@@H]2COP(=O)(O)O[C@H]2C[C@H](n3cc(C)c(=O)[nH]c3=O)O[C@@H]2COP(=O)(O)O[C@H]2[C@@H](O)[C@H](n3cnc4c(=O)[nH]c(N)nc43)O[C@@H]2COP(=O)(O)O[C@H]2[C@@H](O)[C@H](n3cnc4c(=O)[nH]c(N)nc43)O[C@@H]2COP(=O)(O)O[C@H]2C[C@H](n3cc(C)c(=O)[nH]c3=O)O[C@@H]2COP(=O)(O)O[C@H]2[C@@H](O)[C@H](n3cnc4c(=O)[nH]c(N)nc43)O[C@@H]2COP(=O)(O)O[C@H]2[C@@H](O)[C@H](n3ccc(N)nc3=O)O[C@@H]2COP(=O)(O)O[C@H]2[C@@H](O)[C@H](n3ccc(N)nc3=O)O[C@@H]2COP(=O)(O)O[C@H]2C[C@H](n3cc(C)c(=O)[nH]c3=O)O[C@@H]2COP(=O)(O)O[C@H]2[C@@H](O)[C@H](n3cnc4c(=O)[nH]c(N)nc43)O[C@@H]2COP(=O)(O)O[C@H]2[C@@H](O)[C@H](n3cnc4c(N)ncnc43)O[C@@H]2COc2ccc3c(c2)Oc2cc(O)ccc2C32OC(=O)c3ccccc32)O1 (some centres undefined) | 20% | Stable | 0.28 nM
